Data set [1] can be described thus: Cytotoxicity against human BEAS2B cells assessed as cell viability after 72 hrs by MTS assay. The settings on record: beas-2b. Type of data set: cell-based. The procedure, abridged: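 Beas-2B seeded at 2000 cells/well; 10 mM DMSO stocks serially diluted in DMSO and equal amounts added to cultures; 72 h at 37 °C; medium replaced by 1:5 MTS/PBS, 1 h further incubation; viable cells read as optical density at 490 nm.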
In general terms: Formazan colour is commonly taken as a measure of viable cells.

Data set [2] addresses T1, Signal transducer and activator of transcription 6 (Homo sapiens) (UniProt P42226).
T1 sequence (whole entry): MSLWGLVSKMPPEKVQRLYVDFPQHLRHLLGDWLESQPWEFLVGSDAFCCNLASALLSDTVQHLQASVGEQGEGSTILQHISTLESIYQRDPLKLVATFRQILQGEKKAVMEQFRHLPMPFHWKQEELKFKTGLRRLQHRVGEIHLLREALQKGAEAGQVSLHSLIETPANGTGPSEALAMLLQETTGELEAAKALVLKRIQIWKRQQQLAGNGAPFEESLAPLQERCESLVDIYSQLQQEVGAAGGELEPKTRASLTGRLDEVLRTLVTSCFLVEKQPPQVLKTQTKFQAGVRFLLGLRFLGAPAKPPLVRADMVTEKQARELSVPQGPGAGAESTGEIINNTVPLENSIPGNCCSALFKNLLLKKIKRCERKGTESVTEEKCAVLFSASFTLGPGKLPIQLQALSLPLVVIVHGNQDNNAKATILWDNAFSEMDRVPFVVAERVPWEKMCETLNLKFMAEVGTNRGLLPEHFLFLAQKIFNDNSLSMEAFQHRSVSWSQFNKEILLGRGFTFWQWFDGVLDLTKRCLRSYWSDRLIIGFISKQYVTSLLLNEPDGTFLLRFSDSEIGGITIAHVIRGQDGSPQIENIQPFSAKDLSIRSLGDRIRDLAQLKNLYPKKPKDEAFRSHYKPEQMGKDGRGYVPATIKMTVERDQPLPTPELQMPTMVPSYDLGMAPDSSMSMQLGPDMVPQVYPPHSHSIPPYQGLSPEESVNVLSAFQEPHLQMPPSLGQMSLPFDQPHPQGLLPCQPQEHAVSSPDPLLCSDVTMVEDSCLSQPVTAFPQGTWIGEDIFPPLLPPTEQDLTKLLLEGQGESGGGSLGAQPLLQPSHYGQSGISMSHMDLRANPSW
The data set is described as follows: Inhibition of IL-13-stimulated STAT6 SH2 domain phosphorylation in human Beas-2B cells assessed as inhibition of CCL26 mRNA expression preincubated for 2 hrs followed by stimulation with IL-13 for 24 hrs by RT-PCR analysis.

For data set [3], the target named is T2, Signal transducer and activator of transcription 1 (Mus musculus) (UniProt P42225).
T2 sequence (whole entry): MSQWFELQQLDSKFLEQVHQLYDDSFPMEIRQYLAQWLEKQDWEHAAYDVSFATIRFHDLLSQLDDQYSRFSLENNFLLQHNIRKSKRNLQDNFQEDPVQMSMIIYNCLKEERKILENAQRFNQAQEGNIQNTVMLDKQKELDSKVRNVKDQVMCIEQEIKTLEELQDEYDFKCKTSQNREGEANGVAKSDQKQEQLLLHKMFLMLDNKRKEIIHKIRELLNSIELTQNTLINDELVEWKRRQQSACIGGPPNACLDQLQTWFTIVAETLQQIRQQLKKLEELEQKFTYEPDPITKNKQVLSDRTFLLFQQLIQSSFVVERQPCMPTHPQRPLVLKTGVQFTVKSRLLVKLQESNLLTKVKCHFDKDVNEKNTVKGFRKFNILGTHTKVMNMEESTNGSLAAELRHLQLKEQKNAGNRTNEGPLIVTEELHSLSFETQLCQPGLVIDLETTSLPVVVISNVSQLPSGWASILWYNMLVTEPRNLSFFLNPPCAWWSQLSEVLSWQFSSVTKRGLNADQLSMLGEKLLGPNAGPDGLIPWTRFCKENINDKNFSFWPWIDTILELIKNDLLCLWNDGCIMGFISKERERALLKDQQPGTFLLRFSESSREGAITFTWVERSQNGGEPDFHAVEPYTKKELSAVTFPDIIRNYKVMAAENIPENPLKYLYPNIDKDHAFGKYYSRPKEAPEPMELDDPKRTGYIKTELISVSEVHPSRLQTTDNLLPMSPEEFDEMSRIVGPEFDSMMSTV
The data set is described as follows: Inhibition of IL6-induced STAT1 phosphorylation at Y701 in CD4+ T lymphocytes isolated from C57BL/6J mouse preincubated for 2 hrs followed by activation with plate-bound anti-CD3/anti-CD28 and IL6 for 15 mins by Western blot analysis. Type of data set: cell-based. In outline:
(§1)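 CD4+ T cells from C57BL/6J mice, sorted by AutoMACS; activated 15 min with plate-bound anti-CD3 and/or anti-CD28 with IL-2, IL-6 or IL-4; lysed with protease inhibitors plus 10 mM NaF and 1 mM Na3VO4; Bradford-normalised immunoblots for pSTAT1 (Tyr701), pSTAT5 (Tyr694), pSTAT6 (Tyr641) and total STATs.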
In general terms: A western blot detects proteins with antibodies after separation by electrophoresis.

Data set [4] concerns the target T3, Signal transducer and transcription activator 6 (Mus musculus) (UniProt P52633).
T3 sequence (whole entry): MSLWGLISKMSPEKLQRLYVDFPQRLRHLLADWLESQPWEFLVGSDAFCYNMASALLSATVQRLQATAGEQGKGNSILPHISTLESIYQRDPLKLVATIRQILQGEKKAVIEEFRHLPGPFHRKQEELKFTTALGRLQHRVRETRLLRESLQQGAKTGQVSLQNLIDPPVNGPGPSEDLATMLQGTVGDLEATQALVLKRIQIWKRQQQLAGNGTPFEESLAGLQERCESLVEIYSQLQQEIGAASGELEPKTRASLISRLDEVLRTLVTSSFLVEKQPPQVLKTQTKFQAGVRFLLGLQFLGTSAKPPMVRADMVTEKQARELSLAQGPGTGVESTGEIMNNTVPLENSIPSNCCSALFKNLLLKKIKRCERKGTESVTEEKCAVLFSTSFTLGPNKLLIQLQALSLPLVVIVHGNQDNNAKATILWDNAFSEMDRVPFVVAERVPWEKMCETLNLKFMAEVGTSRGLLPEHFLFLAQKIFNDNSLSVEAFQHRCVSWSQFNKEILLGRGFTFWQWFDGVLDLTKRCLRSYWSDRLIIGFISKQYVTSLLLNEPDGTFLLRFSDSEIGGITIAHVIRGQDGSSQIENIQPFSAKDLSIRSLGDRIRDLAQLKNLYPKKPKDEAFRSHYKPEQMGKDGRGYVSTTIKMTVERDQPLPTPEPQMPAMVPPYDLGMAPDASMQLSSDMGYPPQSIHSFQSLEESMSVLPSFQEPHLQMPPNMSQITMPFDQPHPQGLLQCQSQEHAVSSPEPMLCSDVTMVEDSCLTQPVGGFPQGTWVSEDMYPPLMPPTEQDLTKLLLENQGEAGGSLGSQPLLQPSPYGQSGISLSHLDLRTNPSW
The data set is described as follows: Inhibition of IL4-induced STAT6 phosphorylation at Y641 in CD4+ T lymphocytes isolated from C57BL/6J mouse preincubated for 2 hrs followed by activation with plate-bound anti-CD3/anti-CD28 and IL4 for 15 mins by Western blot analysis. In kind it is cell-based. In outline:
as §1

Calls of active or inactive are those of the source. The calls are words filed in the database; no cut-off is given here.

`C/C(=C\C(=O)N[C@H](C(=O)N1CCC[C@H]1C(=O)N(C)c1ccccc1)C(C)(C)C)c1ccc(C(F)(F)P(=O)(OCOC(=O)C(C)(C)C)OCOC(=O)C(C)(C)C)cc1`: the Activity entry in data set [1] is reported as “Non-toxic”. In addition, the inhibition result in data set [2] is “Dose-dependent effect”. In data set [3], the inhibition entry was “inactive”. Besides, the inhibition result in data set [4] is “Active”.
